One may read the EC50 as the concentration at which the effect is half-maximal. As a reminder, the IC50 is the concentration that inhibits the measured activity by half.

Results on 2 compounds are retold here after publication PMC5915676 (Cell chemical biology, 2016).

Where a chain is given by its changes, count along the chain named. Entries after “also recorded” stand apart in the source; their conditions may differ. Like-named read-outs stand apart in the source and are kept apart here.

One data set relates to MDA-MB-231 cells. The experiment in a line: MTT cell viability assay. The conditions noted are these: read-out: EC50 (cell viability), MDA-MB-231, 72 h. It is filed as cell-based, human. (Formazan colour is commonly taken as a measure of viable cells.)
In the next data set the test system is SKOV3 PHGDH KO cells. The experiment in a line: 6-day proliferation assay. The data set is classed as cell-based, human. The note with it: 50 μM PKUMDL-WQ-2201, 6 days. In outline:
(§1)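 SKOV3 control (sgRNA against GFP) and PHGDH knockout cells were used. Knockout was made by lentiCRISPR with an exon 8 sgRNA, puromycin selection and single-cell clones, and was western-validated. Cells were grown in RPMI-1640 with 10% FBS and plated at 10,000 cells/well in triplicate. After 24 h they received DMSO or compound, and viable cells were counted daily for 6 days by trypan-blue exclusion on a hemocytometer. Data are mean ± SEM, n=3 biological replicates, two-tailed Student's t-test.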

The target of another data set is T1, PHGDH mutant T56AK57A (Homo sapiens, UniProt O43175, K58A/T57A).
T1 sequence (O43175 1-533 T57A/K58A): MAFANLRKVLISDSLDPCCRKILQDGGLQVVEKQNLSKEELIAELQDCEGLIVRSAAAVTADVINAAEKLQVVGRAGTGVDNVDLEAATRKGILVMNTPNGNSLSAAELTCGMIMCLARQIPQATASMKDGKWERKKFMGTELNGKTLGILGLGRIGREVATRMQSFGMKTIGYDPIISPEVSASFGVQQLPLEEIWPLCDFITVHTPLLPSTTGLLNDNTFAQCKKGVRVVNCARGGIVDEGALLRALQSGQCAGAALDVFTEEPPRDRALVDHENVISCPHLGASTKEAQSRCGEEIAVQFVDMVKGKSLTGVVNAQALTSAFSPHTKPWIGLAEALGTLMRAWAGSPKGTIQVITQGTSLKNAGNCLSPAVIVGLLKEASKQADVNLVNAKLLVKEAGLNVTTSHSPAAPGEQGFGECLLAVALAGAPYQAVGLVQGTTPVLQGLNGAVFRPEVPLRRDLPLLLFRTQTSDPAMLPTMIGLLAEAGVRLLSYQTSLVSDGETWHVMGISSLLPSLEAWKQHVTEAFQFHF
The data set is described as follows: PHGDH enzyme assay, mutant T56AK57A. The data set is classed as biochemical. The note with it: read-out: IC50, PHGDH enzyme inhibition. The procedure, abridged:
(§2)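 Point mutants were made by QuikChange site-directed mutagenesis of pET-21a(+) wild-type human PHGDH and sequence-verified. Each was expressed in E. coli and purified like the wild type, then assayed for activity and inhibition in the same PSAT1-coupled PHGDH assay.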

The next data set relates to MDA-MB-468 xenografts. The data set is described as follows: MDA-MB-468 xenograft mouse model. The conditions noted are these: 20, 10 and 5 mg/kg/day IP, 30 days of drug delivery, vs vehicle. It is filed as in vivo, NOD.CB17 Scid/J mice.
In the next data set the target is T2, PHGDH (Homo sapiens, UniProt O43175).
T2 sequence (O43175 1-533): T1 sequence (O43175 1-533 T57A/K58A) with A57T, A58K
The experiment in a line: PHGDH enzyme assay coupled with PSAT1 reaction. It is filed as biochemical. In outline: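 Full-length human PHGDH and PSAT1 were His-purified from E. coli BL21(DE3) (pET21a(+)) by Ni-NTA then gel filtration. PHGDH activity was measured coupled to the upstream PSAT1 reaction. For cofactor competition, enzyme was preincubated 10 min at 25°C with NADH and compound, and Pser was added to start the reaction. For combinations, fixed first-compound levels (0–200 μM) were mixed with second-compound series (0–200 μM) and preincubated with enzyme.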

Data set [1] is described as follows: Body weight of xenograft mice during treatment. The data set is classed as in vivo. The note with it: over the course of the xenograft experiments.
Data set [2] deals with panel of cancer cell lines along with one immortalized human breast epithelial cell line. The experiment in a line: MTT cell viability assay, cell line panel. It is filed as cell-based.
Data set [3] concerns SKOV3 GFP KO control cells. The experiment in a line: 6-day proliferation assay. The note with it: 50 μM PKUMDL-WQ-2201, 6 days. The data set is classed as cell-based, human. The procedure, abridged:
as §1

A further data set relates to MCF-7 cells. The data set is described as follows: MTT cell viability assay. The data set is classed as cell-based, human. The note with it: read-out: EC50 (cell viability), MCF-7, 72 h.
Data set [4] concerns MDA-MB-468 cells. The experiment in a line: MTT cell viability assay. The data set is classed as cell-based, human. The note with it: read-out: EC50, antitumor activity (cell viability), MDA-MB-468, 72 h.
For another data set, the system named is ZR-75-1 cells. The experiment in a line: MTT cell viability assay. The data set is classed as cell-based, human. The note with it: selectivity, PHGDH amplified vs non-dependent line.
The target in a further data set is T3, PHGDH mutant T59A (Homo sapiens, UniProt O43175, T60A).
T3 sequence (O43175 1-533 T60A): T1 sequence (O43175 1-533 T57A/K58A) with A57T, A58K, T60A
The experiment in a line: PHGDH enzyme assay, mutant T59A. The conditions noted are these: read-out: IC50, PHGDH enzyme inhibition. It is filed as biochemical. The procedure, abridged: as §2

A further data set deals with MDA-MB-231 xenografts. The experiment in a line: MDA-MB-231 xenograft mouse model. The data set is classed as in vivo, NOD.CB17 Scid/J mice. The note with it: 20 mg/kg/day IP.
The subject of the next data set is MCF-10A cells. The experiment in a line: MTT cell viability assay. The data set is classed as cell-based, human.
Data set [5] relates to serine biosynthesis pathway in SKOV3 GFP KO cells. The experiment in a line: U-13C-glucose stable isotope labeling, LC-HRMS. It is filed as cell-based, human.
The next data set concerns HCC70 cells. The experiment in a line: MTT cell viability assay. The data set is classed as cell-based, human. The note with it: read-out: EC50, antitumor activity (cell viability), HCC70, 72 h.
The subject of data set [6] is MDA-MB-468 cells. The note with it: 30 μM, ref Mullarky et al., 2016, cited from earlier work.
The conditions of data set [7]: ref Mullarky et al., 2016; cited from earlier work.
Setting [8] is: 37 μM PKUMDL-WQ-2101, 291 μM PKUMDL-WQ-2201, 24 h treatment.

On to `CCNC(=S)N/N=C/c1ccc(-c2ccc(C(=O)O)c(Cl)c2)o1` [PKUMDL-WQ-2201], for which the EC50 in the data set with MDA-MB-231 cells is more than 200 µM; in data set [2] (read-out: EC50 in PHGDH amplified breast cancer cells, serine-replete media), less than 10 µM; with MCF-7 cells, more than 200 µM; in the data set with MDA-MB-468 cells [4], 6.9 µM; with HCC70 cells, 10 µM. For the same compound, the cell growth result is listed as “remained unaffected” with SKOV3 PHGDH KO cells and “suppressed” in data set [3]. Besides, the IC50 on PHGDH mutant T56AK57A was more than 300 µM; on PHGDH (read-out: IC50, PHGDH enzyme inhibition, WT PHGDH) it was 35.7 ± 8.6 µM; at PHGDH mutant T59A, 69 ± 40 µM. Also, the tumor growth entry is reported as “substantial inhibitory effects; also recorded: significantly suppressed the growth of tumors” in the data set on MDA-MB-468 xenografts and “neither PKUMDL-WQ-2101 nor PKUMDL-WQ-2201 affected tumor growth” in the data set with MDA-MB-231 xenografts. The “combination effect on PHGDH inhibition (Combination Index)” value is listed as “synergistic interactions” at PHGDH (PKUMDL-WQ-2101 kept at 25 μM, PKUMDL-WQ-2201 1 to 200 μM) and “antagonism” on PHGDH (PKUMDL-WQ-2202 kept at 25 μM, PKUMDL-WQ-2201 varied). Besides, on PHGDH (compound 50 μM, NADH 5 to 40 μM), the “competition with cofactor NADH” value is “did not bound in the cofactor site”. In addition, in data set [1], the “body weight (tolerability)” value is “able to maintain normal body weight”. Besides, in data set [2] (lines other than ZR-75-1), the “bioactivity in the other three PHGDH non-amplified breast cancer cell lines” value was “No bioactivities”. In the data set on ZR-75-1 cells, the “fold more active in MDA-MB-468 and HCC70 than in ZR-75-1” value was 13- to 18 fold. In the data set with MCF-10A cells, the cytotoxic effects result was “weak cytotoxic effects”. Besides, the “m+2, m+6 and m+7 glucose labeling in UTP and ATP” value in data set [5] (setting [8]) is listed as “decreases”. In addition, the “m+2 glucose incorporation into glutathione” value in data set [5] (setting [8]) is on record as “decreases in m+2”. For the same compound, the “reduction of glucose incorporation into serine and glycine” value in data set [5] (about IC50 (37 μM PKUMDL-WQ-2101, 291 μM PKUMDL-WQ-2201), 24 h treatment) is “more than 50%”.
Turning to CBR-5884, the “inhibition of growth of MDA-MB-468 cells” value in the data set on MDA-MB-468 cells [6] (serine-deplete media) is 80% to 90%; with MDA-MB-468 cells [6] (serine-replete media) it was 35% to 60%. In data set [7], the “stability in mouse plasma” value is “unstable in mouse plasma”.
